Test results: ChEMBL document CHEMBL4665761, “Optimizing the Benefit/Risk of Acetyl-CoA Carboxylase Inhibitors through Liver Targeting” (J Med Chem, 2020); call rule not given here
≈ marks a conversion by molar mass, not a printed value. Values belong to the compound of their own block, whether it stands above or below them.

Key:
[1] = Ratio of drug uptake in Wistar-Hannover rat unbound liver to plasma concentration at 30 mg/kg, po after 6 hrs by LC/MS-MS analysis; type: ADME, organism-based; conditions: other tissue
Outline: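 Male Wistar-Hannover rats (n = 2 or 3) dosed orally as a suspension in 0.5% methyl cellulose with 0.1% Tween 80. Plasma and liver sampled 6 h post-dose. Kp is total liver/plasma; Kpu,u uses unbound fractions from equilibrium dialysis of plasma and liver.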

[2] = Half life in Wistar-Hannover rat plasma at 4 mg/kg, po and measured up to 24 hrs by LC/MS-MS analysis; type: ADME, organism-based
[3] = Oral bioavailability in Wistar-Hannover rat plasma at 4 mg/kg and measured up to 24 hrs by LC/MS-MS analysis; type: ADME, organism-based
Outline: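 Plasma concentration–time data, n = 2, averaged. Cmax and Tmax read directly from the data. AUC0–24 by the linear trapezoidal rule. F calculated as dose-normalized AUC PO/IV.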

[4] = target: Cytochrome P450 3A4 (Homo sapiens, UniProt P08684); test: Activation of CYP3A4 in human hepatocytes at 0.5 to 200 uM; type: ADME, cell-based, Hepatocyte; conditions: dose 0.5-200 µM
Sequence of Cytochrome P450 3A4 (P08684 whole entry): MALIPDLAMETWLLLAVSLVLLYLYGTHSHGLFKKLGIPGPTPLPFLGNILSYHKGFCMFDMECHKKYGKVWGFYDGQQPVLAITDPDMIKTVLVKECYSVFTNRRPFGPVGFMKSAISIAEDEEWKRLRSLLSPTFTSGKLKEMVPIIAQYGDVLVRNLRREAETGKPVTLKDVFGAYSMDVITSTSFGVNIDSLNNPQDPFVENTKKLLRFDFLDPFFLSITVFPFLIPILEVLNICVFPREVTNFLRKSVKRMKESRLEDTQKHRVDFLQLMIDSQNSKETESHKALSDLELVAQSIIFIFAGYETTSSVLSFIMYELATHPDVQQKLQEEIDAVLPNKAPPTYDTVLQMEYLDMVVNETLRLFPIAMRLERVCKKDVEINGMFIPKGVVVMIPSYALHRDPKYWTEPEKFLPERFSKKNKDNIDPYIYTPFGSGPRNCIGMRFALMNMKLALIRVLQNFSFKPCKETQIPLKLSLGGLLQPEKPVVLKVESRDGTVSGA
Outline: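 Individual human hepatocyte lots treated at 0.5–200 µM. Read-out is CYP3A4 enzyme activity.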

[5] = Inhibition of DNL in cynomolgus monkey assessed as fructose-induced DNL level at 10 mg/kg, po after 9 hrs relative to control; type: functional; conditions: Macaca fascicularis
Outline: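 Male cynomolgus macaques were fasted overnight and enriched with plasma D2O, then given a single 10 mg/kg PO dose. Fructose was given orally every 30 min from t = 0, with a banana at hours 2 and 3. Deuterium incorporation into plasma TG palmitate was followed over 9 h, n = 12, mean ± SEM, versus vehicle.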

[6] = target: T1, Cytochrome P450 1A2 (Homo sapiens, UniProt P05177); test: Activation of CYP1A2 in human hepatocytes at 0.5 to 200 uM; type: ADME, cell-based, Hepatocyte; conditions: dose 0.5-200 µM
T1 sequence (P05177 whole entry): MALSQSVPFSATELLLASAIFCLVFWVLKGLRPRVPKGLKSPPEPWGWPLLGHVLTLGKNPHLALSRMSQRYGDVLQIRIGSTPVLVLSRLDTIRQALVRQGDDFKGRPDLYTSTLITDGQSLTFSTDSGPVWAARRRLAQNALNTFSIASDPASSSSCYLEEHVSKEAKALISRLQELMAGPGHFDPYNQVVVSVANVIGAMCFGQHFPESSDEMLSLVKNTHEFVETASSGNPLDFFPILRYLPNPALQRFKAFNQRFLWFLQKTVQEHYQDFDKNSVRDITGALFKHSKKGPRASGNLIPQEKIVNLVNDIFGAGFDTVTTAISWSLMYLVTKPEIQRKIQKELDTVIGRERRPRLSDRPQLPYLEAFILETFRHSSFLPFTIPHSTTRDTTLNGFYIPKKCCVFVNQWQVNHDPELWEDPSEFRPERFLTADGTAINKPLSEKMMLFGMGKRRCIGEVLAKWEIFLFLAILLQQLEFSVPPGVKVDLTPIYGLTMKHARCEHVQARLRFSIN

[7] = target: T1, Cytochrome P450 1A2; test: inhibition of CYP1A2 in human liver microsomes; type: ADME
[8] = Inhibition of DNL in Sprague-Dawley rat assessed as reduction in DNL level in liver at 300 mg/kg, po pretreated with one hr followed by [14C]-acetate treatment and measured after 1 hr relative to control; type: functional
Outline: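 Sprague-Dawley rats given single oral doses of 0.03–300 mg/kg in 0.5% methyl cellulose vehicle, n = 16 per dose. Read-out is incorporation of 14C-acetate into lipids in liver, bone marrow and lung, measured at 2 h post-dose relative to vehicle. Data are mean ± SEM. EC50 is reported with a 95% confidence interval.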

[9] = Drug uptake in Wistar-Hannover rat assessed as plasma concentration at 10 mg/kg, po after 6 hrs by LC/MS-MS analysis; type: ADME, organism-based
Outline: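 Male Wistar-Hannover rats, n = 2 or 3, given an oral suspension in 0.5% methyl cellulose with 0.1% Tween 80; one compound was dosed as the HCl salt. Total plasma and liver concentrations were measured 6 h post-dose. Kp = liver/plasma total concentration. Kpu,u uses fu values from equilibrium dialysis.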

[10] = Inhibition of rat ACC2 using acetyl-CoA as substrate incubated for 20 mins in presence of [14C]O3 by liquid scintillation counting method
Outline: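 Purified rat isozyme in a 96-well radioenzymatic assay measuring incorporation of [14C]-bicarbonate into [14C]-malonyl-CoA. Dose-response run at saturating ATP, where IC50 approximates Ki for uncompetitive inhibitors.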

[11] = test system: TK6; test: Genotoxicity in human TK6 cells in presence of (aroclor-induced rat liver S9 fraction/NADPH by micronucleus test; type: toxicity, cell-based
Outline: (§1)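 In vitro micronucleus assay in Chinese hamster ovary or TK6 cells, run with and without metabolic activation by aroclor-induced rat liver S9 fraction plus NADPH.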

[12] = target: UDP-glucuronosyltransferase 1A4 (Homo sapiens, UniProt P22310); test: Inhibition of UGT1A4 in human liver microsomes incubated for 30 mins in presence of UDPGA by LC-MS/MS analysis; type: ADME
Sequence of UDP-glucuronosyltransferase 1A4 (P22310 whole entry): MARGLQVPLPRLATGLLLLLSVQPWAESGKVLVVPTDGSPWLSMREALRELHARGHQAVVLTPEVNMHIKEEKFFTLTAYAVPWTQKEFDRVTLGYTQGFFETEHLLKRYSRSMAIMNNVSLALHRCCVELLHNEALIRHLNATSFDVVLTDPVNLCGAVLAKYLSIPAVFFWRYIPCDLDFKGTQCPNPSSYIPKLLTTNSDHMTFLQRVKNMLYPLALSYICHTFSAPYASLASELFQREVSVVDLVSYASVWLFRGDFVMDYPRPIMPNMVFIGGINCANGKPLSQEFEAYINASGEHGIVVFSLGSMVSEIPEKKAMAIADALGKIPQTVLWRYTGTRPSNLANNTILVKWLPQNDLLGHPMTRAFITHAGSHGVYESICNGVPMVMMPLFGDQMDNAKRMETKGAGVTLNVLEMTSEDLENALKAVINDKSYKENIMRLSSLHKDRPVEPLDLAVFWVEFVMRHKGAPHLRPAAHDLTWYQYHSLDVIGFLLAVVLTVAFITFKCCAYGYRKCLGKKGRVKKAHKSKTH

[13] = Drug excretion in Wistar-Hannover rat urine at 1 mg/kg, iv and measured up to 24 hrs by LC/MS-MS analysis; type: ADME, organism-based; conditions: read-out: Drug excretion
[14] = target: Voltage-gated inwardly rectifying potassium channel KCNH2 (Homo sapiens, UniProt Q12809); test: Inhibition of human ERG at 100 uM
Sequence of Voltage-gated inwardly rectifying potassium channel KCNH2 (Q12809 whole entry): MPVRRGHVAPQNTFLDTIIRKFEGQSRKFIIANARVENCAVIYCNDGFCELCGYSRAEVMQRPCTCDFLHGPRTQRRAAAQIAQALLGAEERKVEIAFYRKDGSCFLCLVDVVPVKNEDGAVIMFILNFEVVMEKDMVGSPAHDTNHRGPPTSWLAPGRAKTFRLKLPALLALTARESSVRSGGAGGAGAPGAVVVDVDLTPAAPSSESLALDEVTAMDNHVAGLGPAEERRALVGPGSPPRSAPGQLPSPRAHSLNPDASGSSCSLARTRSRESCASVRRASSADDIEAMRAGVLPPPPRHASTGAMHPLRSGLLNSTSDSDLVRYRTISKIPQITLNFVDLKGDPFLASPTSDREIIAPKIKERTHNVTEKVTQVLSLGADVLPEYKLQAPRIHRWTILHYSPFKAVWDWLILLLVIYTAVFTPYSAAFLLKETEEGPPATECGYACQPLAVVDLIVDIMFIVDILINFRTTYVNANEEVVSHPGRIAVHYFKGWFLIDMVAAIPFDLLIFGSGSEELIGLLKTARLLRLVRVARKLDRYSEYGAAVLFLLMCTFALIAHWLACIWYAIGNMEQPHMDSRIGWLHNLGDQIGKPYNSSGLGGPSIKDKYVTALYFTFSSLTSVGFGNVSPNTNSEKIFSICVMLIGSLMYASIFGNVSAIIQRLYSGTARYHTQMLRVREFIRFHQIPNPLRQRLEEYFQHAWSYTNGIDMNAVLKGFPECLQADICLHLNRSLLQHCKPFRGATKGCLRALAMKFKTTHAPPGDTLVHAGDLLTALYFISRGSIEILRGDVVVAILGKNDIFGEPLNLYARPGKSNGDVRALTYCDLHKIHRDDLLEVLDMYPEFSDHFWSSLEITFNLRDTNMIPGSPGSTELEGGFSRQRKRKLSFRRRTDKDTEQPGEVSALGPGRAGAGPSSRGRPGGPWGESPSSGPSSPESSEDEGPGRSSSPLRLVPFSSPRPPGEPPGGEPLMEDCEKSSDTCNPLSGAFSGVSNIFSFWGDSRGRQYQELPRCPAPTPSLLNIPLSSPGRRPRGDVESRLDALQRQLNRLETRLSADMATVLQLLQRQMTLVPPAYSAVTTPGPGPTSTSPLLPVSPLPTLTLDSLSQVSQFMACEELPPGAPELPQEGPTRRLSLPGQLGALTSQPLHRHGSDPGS

[15] = Induction of CYP1A2 mRNA expression in human hepatocytes at 0.5 to 200 uM; type: ADME, cell-based, Hepatocyte; conditions: dose 0.5-200 µM
Outline: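 Individual human hepatocyte lots treated at 0.5–200 µM. Read-out is messenger RNA levels of CYP1A2 and CYP3A4.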

[16] = Unbound plasma concentration in Sprague-Dawley rat at 300 mg/kg, po; type: ADME, organism-based; conditions: in vivo
Outline: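 Sprague-Dawley rats given a single oral dose in 0.5% methyl cellulose vehicle. Unbound plasma concentration measured at 300 mg/kg.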

[17] = test system: CHO; test: Genotoxicity in CHO cells in presence of (aroclor-induced rat liver S9 fraction/NADPH by micronucleus test; type: toxicity, cell-based, Cricetulus griseus; conditions: chinese hamster; outline: as §1
[18] = Drug uptake in human hepatocytes assessed as active uptake intrinsic clearance at 1 uM up to 15 mins by LC-MS/MS analysis; type: ADME, cell-based, Hepatocyte; conditions: 0.25 h
[19] = target: Cytochrome P450 2C19 (Homo sapiens, UniProt P33261); test: inhibition of CYP2C19 in human liver microsomes; type: ADME
Sequence of Cytochrome P450 2C19 (P33261 whole entry): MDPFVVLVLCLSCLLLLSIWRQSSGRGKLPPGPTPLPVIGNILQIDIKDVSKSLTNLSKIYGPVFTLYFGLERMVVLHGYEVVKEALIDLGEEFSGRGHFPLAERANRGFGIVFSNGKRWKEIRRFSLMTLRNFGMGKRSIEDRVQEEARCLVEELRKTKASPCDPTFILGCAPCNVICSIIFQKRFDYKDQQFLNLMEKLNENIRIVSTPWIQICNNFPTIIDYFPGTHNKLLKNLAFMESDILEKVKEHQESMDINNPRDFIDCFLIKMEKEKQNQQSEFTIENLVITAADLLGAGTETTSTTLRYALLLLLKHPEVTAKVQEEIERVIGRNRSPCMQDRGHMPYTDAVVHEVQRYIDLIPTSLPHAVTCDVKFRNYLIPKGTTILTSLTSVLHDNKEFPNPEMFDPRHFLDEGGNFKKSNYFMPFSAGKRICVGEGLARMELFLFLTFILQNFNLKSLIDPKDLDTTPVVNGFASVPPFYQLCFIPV

[20] = Half life in cynomolgus monkey plasma at 1 mg/kg, iv and measured up to 72 hrs by LC/MS-MS analysis; type: ADME, organism-based, Macaca fascicularis
Outline: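 Cynomolgus monkeys dosed 1 mg/kg IV as the tris salt in 2% N-methylpyrrolidone/98% sulfobutylether-β-cyclodextrin (12.5%) in 50 mM TRIS, pH 8.0, or PO as the tris salt. Plasma was analysed by LC-MS/MS, n = 2. CL = IV dose/AUC; Vss = dose/(AUC × elimination rate constant); Cmax taken from observed data.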

[21] = Thermodynamic solubility of the compound at pH 7.4 after 24 hrs; type: physicochemical; conditions: buffer, read-out: Therm_solubility
[22] = Ratio of drug uptake in Wistar-Hannover rat unbound liver to plasma concentration at 10 mg/kg, po after 6 hrs by LC/MS-MS analysis; type: ADME, organism-based; conditions: other tissue
Outline: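 Male Wistar-Hannover rats (n = 2 or 3) dosed orally as a suspension in 0.5% methyl cellulose with 0.1% Tween 80. Total plasma and liver concentrations taken 6 h post-dose. Converted to unbound values using fraction unbound in plasma and liver from equilibrium dialysis. Kpu,u = ratio of mean free liver to free plasma concentration.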

[23] = target: Solute carrier family 22 member 2 (Homo sapiens, UniProt O15244); test: Inhibition of human SLC22A2 expressed in HEK293 cells in presence of para-aminohippuric acid/metformin; type: cell-based
Sequence of Solute carrier family 22 member 2 (O15244 whole entry): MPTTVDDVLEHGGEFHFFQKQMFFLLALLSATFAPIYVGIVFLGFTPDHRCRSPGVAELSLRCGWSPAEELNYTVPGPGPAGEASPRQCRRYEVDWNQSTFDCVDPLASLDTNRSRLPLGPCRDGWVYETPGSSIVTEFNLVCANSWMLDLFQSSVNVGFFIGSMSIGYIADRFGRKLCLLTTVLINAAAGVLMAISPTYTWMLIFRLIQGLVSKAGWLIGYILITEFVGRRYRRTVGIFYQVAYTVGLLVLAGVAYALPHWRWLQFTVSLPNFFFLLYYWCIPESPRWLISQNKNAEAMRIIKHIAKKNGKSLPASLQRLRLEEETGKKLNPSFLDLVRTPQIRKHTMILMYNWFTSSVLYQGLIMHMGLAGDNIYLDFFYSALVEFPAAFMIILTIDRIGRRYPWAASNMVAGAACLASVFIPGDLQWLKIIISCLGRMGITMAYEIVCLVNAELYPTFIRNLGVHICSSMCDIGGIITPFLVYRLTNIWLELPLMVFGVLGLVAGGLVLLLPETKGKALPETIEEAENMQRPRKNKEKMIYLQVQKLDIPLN

Ratio [1]: 376
half-life [2]: 5.7 h
bioavailability [3]: 27%
Structure (SMILES): COc1cc(C(=O)N2CCC3(CC2)CC(=O)c2nn(C(C)(C)C)cc2O3)cc(-c2ccc(C(=O)O)cc2)n1

Activity [4]: Not Active
Activity [6]: Not Active
IC50 [7]: > 50 µM
concentration at 6 h [9]: 314 ng/mL
IC50 [10]: 0.00824 µM
IC50 [12]: > 20 µM
dose excreted at 24 h [13]: < 2%
Activity [15]: Not Active
Cp(f) [16]: 119.4 nM
CLH [18]: 24 µL/min/mg
IC50 [19]: > 50 µM
half-life [20]: 11 h
solubility thermodynamic at 24 h [21]: 234 µM (≈ 118 µg/mL)
Ratio [22]: 132
IC50 [23]: > 30 µM
Structure (SMILES): COc1cc(C(=O)N2CCC3(CC2)CC(=O)c2c(cnn2C(C)C)C3)cc(-c2ccc(C(=O)O)cc2)n1 [CLESACOSTAT]
inhibition in vivo at 10 mg/kg [5]: 100%
inhibition in vivo at 300 mg/kg [8]: 82%
Activity [11]: Non-Toxic
inhibition (INH) [14]: Not Active
Activity [17]: Non-Toxic
